Test results as given in ChEMBL document CHEMBL4261643, “Reducing the Lipophilicity of Perfluoroalkyl Groups by CF2-F/CF2-Me or CF3/CH3 Exchange” (J Med Chem, 2018).

Columns and labels:
[1] = Intrinsic clearance in human liver microsomes preincubated in presence of NADPH for 30 mins and measured up to 30 mins by LC-MS/MS analysis; format: ADME, microsome; conditions: read-out: CLH
In short: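 Compound from DMSO stock was incubated with human liver microsomes plus NADPH at 37 °C. Aliquots taken at 0.7, 5.8, 11.6, 17.2, 22.7 and 30 min were quenched with cold acetonitrile and centrifuged at 4 °C. Substrate loss was measured by LC-MS/MS, and Clint is given in µL/min/mg. Six isoform-specific P450/FMO marker substrates were included in each run.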

[2] = Intrinsic clearance in Han Wistar rat hepatocytes assessed as per million cells preincubated in presence of NADPH for 30 mins and measured up to 120 mins by LC-MS/MS analysis; format: ADME, cell-based, Hepatocyte; conditions: read-out: CLH
In short: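 Cryopreserved Han Wistar rat hepatocytes at 1x10^6 cells/mL were incubated with compound from DMSO stock at 37 °C. Samples were taken at 0.5, 5, 15, 20, 30, 45, 60, 80, 100 and 120 min and quenched with cold acetonitrile. After centrifugation at 4 °C, substrate disappearance was followed by LC-MS/MS. Clint is expressed in µL/min/10^6 cells.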

[3] = Partition coefficient, log D of the compound at pH 7.4 after 30 mins by shake-flask method; format: physicochemical; conditions: octanol/water
In short: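 Octanol/pH 7.4 buffer shake-flask: compound in buffer plus octanol, shaken 30 min, then centrifuged. The aqueous layer was quantified by LC-UV against the solution before octanol addition to give D7.4. Runs were pools of 10 compounds including three QC compounds (cyclobenzaprine, nicardipine, caffeine).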

[4] = Aqueous solubility of the compound in phosphate buffer at pH 7.4 after 24 hrs by shake-flask method; format: physicochemical
In short: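 Dried compound equilibrated in aqueous phosphate buffer, pH 7.4, for 24 h at 25 °C. The dissolved portion was separated from the remaining solid and quantified by UPLC/MS/MS. QC samples were included in each run.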

[5] = Fraction unbound in 10% human plasma after 18 hrs by LC-MS/MS analysis; format: ADME, cell-free
In short: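 Compound from DMSO stock was dialysed against buffer in 10% human plasma on a RED device for 18 h. Plasma and buffer samples were quantified by LC-MS/MS against a 7-point calibration curve in plasma. Samples were generally run in singlicate, in pools of up to 10 compounds. Propranolol, metoprolol and warfarin served as reference compounds in each run.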

hERG (KCNH2) = hERG (KCNH2) (Homo sapiens, UniProt Q12809); experiment: Inhibition of human ERG at 10 uM relative to cisapride
Sequence of hERG (KCNH2) (Q12809 whole entry): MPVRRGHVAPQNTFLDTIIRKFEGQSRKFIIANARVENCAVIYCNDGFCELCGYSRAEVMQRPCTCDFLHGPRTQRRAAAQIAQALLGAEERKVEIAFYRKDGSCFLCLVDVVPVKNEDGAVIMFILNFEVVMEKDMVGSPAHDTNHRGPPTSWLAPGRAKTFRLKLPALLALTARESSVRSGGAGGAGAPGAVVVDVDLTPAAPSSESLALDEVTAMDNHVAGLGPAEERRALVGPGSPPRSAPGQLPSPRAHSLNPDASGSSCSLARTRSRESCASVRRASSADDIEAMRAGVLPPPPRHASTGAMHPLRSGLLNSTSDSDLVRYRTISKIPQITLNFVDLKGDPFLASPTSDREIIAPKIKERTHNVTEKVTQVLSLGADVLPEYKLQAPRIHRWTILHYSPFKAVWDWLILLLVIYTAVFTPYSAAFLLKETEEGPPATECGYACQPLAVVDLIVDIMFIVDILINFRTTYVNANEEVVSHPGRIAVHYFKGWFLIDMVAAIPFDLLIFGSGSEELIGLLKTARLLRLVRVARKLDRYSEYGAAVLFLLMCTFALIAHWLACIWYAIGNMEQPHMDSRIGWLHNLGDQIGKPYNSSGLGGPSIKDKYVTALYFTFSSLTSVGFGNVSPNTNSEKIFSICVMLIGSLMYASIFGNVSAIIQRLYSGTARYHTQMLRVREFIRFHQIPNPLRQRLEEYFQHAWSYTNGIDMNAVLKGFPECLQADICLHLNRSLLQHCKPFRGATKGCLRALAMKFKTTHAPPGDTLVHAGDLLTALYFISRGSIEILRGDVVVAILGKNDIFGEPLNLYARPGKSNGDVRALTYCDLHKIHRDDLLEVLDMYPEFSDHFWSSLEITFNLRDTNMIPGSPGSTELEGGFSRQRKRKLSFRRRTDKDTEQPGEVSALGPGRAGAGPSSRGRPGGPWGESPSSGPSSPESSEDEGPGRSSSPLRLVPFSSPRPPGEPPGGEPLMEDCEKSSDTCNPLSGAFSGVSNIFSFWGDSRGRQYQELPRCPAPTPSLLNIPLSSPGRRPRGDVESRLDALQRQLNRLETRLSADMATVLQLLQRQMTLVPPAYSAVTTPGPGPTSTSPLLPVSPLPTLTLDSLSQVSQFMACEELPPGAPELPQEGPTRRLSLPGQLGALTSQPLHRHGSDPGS

Compound | microsomal CLint [1] | hepatocyte CLint [2] | logD at 0.5 h [3] | solubility thermodynamic at 24 h [4] | fraction unbound at 18 h [5] | inhibition at 10 µM (hERG (KCNH2))
CN(C)C(=O)CNCCc1cccc(OCCC(C)(F)F)c1.Cl | 7 µL/min/mg | 34 µL/min/1e6 cells | 1.1 | 960 µM | 0.62 | 35%
CCCCCOc1cccc(CCNCC(=O)N(C)C)c1.Cl | 29 µL/min/mg | 91 µL/min/1e6 cells | 2.3 | 779 µM | 0.23 | 70%
CN(C)C(=O)CNCCc1cccc(OCC(F)(F)C(F)(F)C(F)(F)F)c1.Cl | 8 µL/min/mg | 20 µL/min/1e6 cells | 2.5 | 952 µM | 0.2 | 57%
CN(C)C(=O)CNCCc1cccc(OCC(F)(F)C(F)(F)C(C)(F)F)c1.Cl | 9 µL/min/mg | 64 µL/min/1e6 cells | 2.2 | 946 µM | 0.25 | 63%
CN(C)C(=O)CNCCc1cccc(OCC(F)(F)C(C)(F)F)c1.Cl | 10 µL/min/mg | 32 µL/min/1e6 cells | 1.6 | 929 µM | 0.51 | 41%
CN(C)C(=O)CNCCc1cccc(OCC(F)(F)C(F)(F)C(F)(F)C(F)(F)F)c1.Cl |  |  |  | 955 µM |  | 
CCCCOc1cccc(CCNCC(=O)N(C)C)c1.Cl | 13 µL/min/mg | 82 µL/min/1e6 cells | 1.8 | 782 µM | 0.45 | 31%
CN(C)C(=O)CNCCc1cccc(OCCCC(C)(F)F)c1.Cl | 7 µL/min/mg | 38 µL/min/1e6 cells | 1.7 | 1000 µM | 0.49 | 45%
